For test [1], the target named is GABA-A receptor; anion channel. As to the kind of experiment: Non-competitive displacement of [35S]TBPS from picrotoxin binding site found in heterogeneous Gamma-aminobutyric acid A receptor in rat brain membranes. The class given is cell membranes. The procedure, abridged: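 Rat brain membranes (washed P2, 0.5 mg/mL final protein) incubated 2 h at room temperature with 5 μM GABA, 2 nM [35S]TBPS and steroid from DMSO (final 1 nM–10 μM) in 200 mM NaCl/50 mM potassium phosphate, pH 7.4. Nonspecific binding defined with 200 μM picrotoxinin. Filtration, scintillation counting, Hill fit for IC50. Triplicate points, two or three curves per steroid.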
On the technique in general: Loss of bound radioactivity is the signal in a displacement assay; it reports binding, not function.

In test [2] the target is T1, GABA-A receptor; alpha-1/beta-2/gamma-2 (Rattus norvegicus) (UniProt P18508+P62813+P63138). Put plainly: In vitro current effect against rat GABA receptor alpha-1-beta-2-gamma-2 subunits expressed in Xenopus laevis oocytes at 10 uM (ratio +/- compound). It counts as cell-based. The note with it: Oocyte. The procedure, abridged:
(§1)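 Two-electrode voltage clamp at -70 mV, 2–5 days after injecting rat α1, β2 and γ2L cRNA (20–40 ng total, equal parts) into defolliculated stage V–VI oocytes held at 18 °C in ND96. Compound was co-applied with 2 μM GABA for 20 s and peak current measured. Value is the ratio of current with/without compound, from at least four oocytes.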

Test [3] is described as follows: Hill coefficient for loss of swimming response. The class given is functional. The procedure, abridged: (§2)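 Groups of 10 early pre-limb-bud X. laevis tadpoles were placed in 100 mL oxygenated Ringer's containing compound at various concentrations. Compound came from a 10 mM DMSO stock, about 0.1% DMSO final. Loss of righting and loss of swimming responses were scored. EC50 and Hill coefficient n were taken from a Hill equation fit.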

Test [4] is described as follows: Hill coefficient for loss of righting response. It counts as functional. The procedure, abridged: as §2
Test [5] in a line: Loss of righting reflex in Xenopus laevis tadpole. It counts as functional, frog. The note with it: Amphibia, read-out: ED50 (the source's name). The procedure, abridged: as §2
Test [6] in a line: Hill coefficient for displacement of [35S]TBPS. The class given is functional. The procedure, abridged:
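Rat brain membrane P2 fraction washed three times in 200 mM NaCl / 50 mM potassium phosphate, pH 7.4. Assay used 0.5 mg/mL protein, 5 μM GABA, 2 nM [35S]TBPS and steroid at 1 nM–10 μM final (0.5% DMSO), 2 h at room temperature, then filtration and scintillation counting. Nonspecific binding was taken with 200 μM picrotoxinin. Triplicate points, 2–3 curves per steroid; Hill equation fit gives n.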

For test [7], the target named is T1, GABA-A receptor; alpha-1/beta-2/gamma-2 (Rattus norvegicus). As to the kind of experiment: In vitro current effect against rat GABA receptor alpha-1-beta-2-gamma-2 subunits expressed in Xenopus laevis oocytes at 0.1 uM (ratio +/- compound). The class given is cell-based. The note with it: Oocyte. The procedure, abridged:
as §1

Test [8] in a line: Loss of swimming behavior in Xenopus laevis tadpole. To be noted: Amphibia, read-out: ED50 (the source's name). It counts as functional, frog. The procedure, abridged:
as §2

Test [9] concerns the target T1, GABA-A receptor; alpha-1/beta-2/gamma-2 (Rattus norvegicus). As to the kind of experiment: In vitro current effect against rat GABA receptor alpha-1-beta-2-gamma-2 subunits expressed in Xenopus laevis oocytes at 1 uM (ratio +/- compound). The class given is cell-based. The note with it: Oocyte. The procedure, abridged: as §1
For test [10] the target is unchanged. Put plainly: In vitro direct current effect against rat GABA receptor alpha-1-beta-2-gamma-2 subunits expressed in Xenopus laevis oocytes at 10 uM (ratio +/- compound, without GABA). The class given is cell-based. To be noted: Oocyte. The procedure, abridged:
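Same oocyte α1β2γ2L voltage-clamp setup at -70 mV, with peak current over 20 s applications. Compound was applied at 10 μM without GABA. Directly gated current is expressed as a ratio to the current evoked by 2 μM GABA, from at least four oocytes.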

As to `C[C@]12CC[C@@H](O)C[C@@H]1CC[C@H]1[C@@H]3CCC4CCC(=O)C[C@@]43CC[C@@H]12` (stereo not given in full), in test [1], the concentration for half-maximal inhibition (IC50) (commonly the concentration that gives 50% inhibition) worked out at 334 nM. Moreover, the Ratio in test [2] amounted to 6.49; in test [7] it was 1.39; in test [9], 1.64; in [10], 0.32. The figures for the nHill in [3], in [4] and in [6] were -16.7, -1.75 and 1.14, respectively. For the same molecule, the EC50 in test [5] is 1120 nM; in test [8] it was 3.58 µM.

As to `C[C@]12CC[C@@H](O)C[C@@H]1CC[C@@H]1[C@@H]2CC[C@]23C=CC(=O)C[C@H]2CC[C@@H]13`, in [1], the IC50 amounted to 1260 nM. Further, the Ratio is 5.07 in test [2], 1.12 in test [7], 1.54 in [9] and -0.04 in [10]. The values for the nHill in [3], in [4] and in [6] were -33.5, -1.57 and 1, respectively. Also, the EC50 in test [5] was 730 nM; in [8], 5.48 µM.

In test [1], `C[C@]12CC[C@@H](O)C[C@H]1CC[C@H]1[C@@H]3CCC4CC(=O)CC[C@@]43CC[C@@H]12` (stereo not given in full) gave an IC50 of 3230 nM. Also, the Ratio in test [2] is 2.65; in [7], 0.97; in test [9], 1.11; in test [10], -0.1. In addition, the nHill in [3] was -18.7; in [4], -1.86; in test [6], 0.73. For the same molecule, the values for the EC50 in test [5] and in test [8] were 2470 nM and 9.43 µM, respectively.

In test [1], `C[C@]12CC[C@@H](O)C[C@@H]1CC[C@H]1[C@@H]3CCC4C(=O)CCC[C@@]43CC[C@@H]12` (stereo not given in full) registered an IC50 of 514 nM. Besides, the Ratio in [2] is 2.28; in test [7], 1.01; in [9], 1.44; in test [10] it was 0. Also, the nHill was -33.5 in test [3], -2.51 in [4] and 0.84 in test [6]. Moreover, the EC50 was determined as 1360 nM in test [5] and 5.45 µM in [8].

Values taken from ChEMBL document CHEMBL1145917, “Neurosteroid analogues. 9. Conformationally constrained pregnanes: structure-activity studies of 13,24-cyclo-18,21-dinorcholane analogues of the GABA modulatory and anesthetic steroids (3alpha,5alpha)- and (3alpha,5beta)-3-hydroxypregnan-20-one” (J Med Chem, 2003).
